Screening results from PubChem.
CAL PDZ FP-1: CAL PDZ peptide-binding inhibitors, primary screen, biochemical, fluorescence polarization, Cer-tagged CAL PDZ, HTS | Golgi-associated PDZ and coiled-coil motif-containing protein (Homo sapiens), Q9HD26 | actives 0.02% (n = 330,000) | inhibition, % at 20 µM | purified CAL PDZ, TMR-peptide fluorescence polarization, 1 h;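 active = highest replicate inhibition of at least 40%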
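System: tagged CAL PDZ domain. Schedule: 1 h room-temperature incubation prior to read. Signal: fluorescence polarization (mP). Measure: percent inhibition from loss of millipolarization.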
PvdQ acylase: P. aeruginosa PvdQ acylase inhibitors, primary screen, biochemical, fluorescence, plate reader and imaging, single point; PvdQ acylase [Pseudomonas aeruginosa LESB58]; purified PvdQ acylase; inhibition, % at 10 µM; actives 0.063% (n = 340,000); AID 488965, 2010; in the data active = inhibition above about 30%, passing the limit was not always enough
CAL PDZ FP-2: untagged CAL PDZ binding inhibitors, primary screen, biochemical, fluorescence polarization, HTS; Golgi-associated PDZ and coiled-coil motif-containing protein (Homo sapiens), Q9HD26; purified CAL PDZ, TMR-peptide fluorescence polarization, 1 h; inhibition, % at 24.9 µM; actives 0.92% (n = 300,000);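 active = mean inhibition of at least 30% with at least half of replicates also reaching 30%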
miR-122 sensor: miR-122 Renilla sensor signal increase in Huh7, primary screen, miR-122 inhibitor project, cell-based, single point, plate reader; actives 0.3% (n = 340,000); activation (reporter increase), % at 12.5 µM; Huh7 miR-122 Renilla luciferase sensor, 48 h; neutral wells = 0, positive control = 100;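 active = mean replicate activation score at least 90 and every replicate individually at or above 90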;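 note: higher luciferase means less miR-122 activity so hits act as miR-122 inhibitors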
Large screens that a line does not name were inactive; [ ] = remark or other dose. The list is not random: actives were taken first. Their share in the collection is about 0.95%.

Cc1cc(C)nc(S/C=C/C(=O)c2ccccc2F)n1	CAL PDZ FP-2 80 (no result: miR-122 sensor)
CC1CCN(C(=O)CCNC(=O)c2ccccc2Cl)CC1	none
Cc1ccc(CN2C(=O)c3ccccc3NC2c2ccccn2)cc1 (stereo not given)	CAL PDZ FP-2 58 (no result: miR-122 sensor)
COc1ccccc1NC(=O)C1CCN(C(=O)NCc2ccccc2)CC1	CAL PDZ FP-2 56
NC(=O)c1ccc(NC(=O)COC(=O)C2CCN(S(=O)(=O)c3cccs3)CC2)cc1	CAL PDZ FP-2 129.6
C[C@@H]1CCCCO[C@@H](CN(C)C(=O)NC2CCCCC2)[C@H](C)CN([C@H](C)CO)C(=O)c2cc(NC(=O)C3CCCCC3)ccc2O1	none (no result: CAL PDZ FP-1, PvdQ acylase, CAL PDZ FP-2)
CCOC(=O)C1=C(C)N=c2s/c(=C3\C(=O)Nc4ccccc43)c(=O)n2C1c1ccc2c(c1)OCO2 (stereo not given)	miR-122 sensor 91
COc1cc(NC(=O)c2ccco2)c(OC)cc1NC(=O)c1cc(OC)c(OC)c(OC)c1	CAL PDZ FP-2 97
COc1cc(C2C3=C(COC3=O)OC(C)(C)Oc3cc4c(cc32)OCO4)cc(OC)c1OC (stereo not given)	miR-122 sensor 114.3
CS(=O)(=O)N(CC(=O)Nc1cccc(F)c1)c1cccc([N+](=O)[O-])c1	miR-122 sensor 277
CC(C)(C)c1ccc(S(=O)(=O)Nc2ccc(C(O)(C(F)(F)F)C(F)(F)F)cc2)cc1	miR-122 sensor 103 (no result: CAL PDZ FP-1, PvdQ acylase, CAL PDZ FP-2)
CCCNS(=O)(=O)c1cc(Cl)ccc1OC	none (no result: miR-122 sensor)
CCOc1ccc(-c2c(=O)n(OCc3nc4ccccc4[nH]3)c3ccccc3[n+]2[O-])cc1	none (no result: miR-122 sensor)
O=C(Nc1cccc2ccccc12)C1CCN(C(=O)NCc2ccccc2)CC1	none
N#CC(c1ccc(Cl)cc1)c1ccc(Cl)nn1 (stereo not given)	PvdQ acylase 80.0
O=C(Cc1ccccc1)Nc1nc2ccccc2[nH]1	none (no result: miR-122 sensor)
Cc1cc(Br)ccc1NC(=O)CN1CCN(c2ccccn2)CC1	CAL PDZ FP-2 75 (no result: CAL PDZ FP-1)
C=CCn1c(SCC(=O)Nc2nnc(C)s2)nnc1-c1cccnc1	none (no result: miR-122 sensor)
CCn1cc(C(=O)N2CCN(c3ccccc3)CC2)c(=O)c2cc(S(=O)(=O)N3CCOCC3)ccc21	none
Cc1nnsc1C(=O)NC1CCCc2c1cnn2-c1ccc(C(C)(C)C)cc1 (stereo not given)	CAL PDZ FP-2 60
Cn1cnc(CCNC(=O)C[C@@H]2CC[C@@H]3[C@H](COC[C@@H](O)CN3C(=O)C3CCCC3)O2)c1	none (no result: CAL PDZ FP-1, PvdQ acylase, CAL PDZ FP-2)
CCOC(=O)c1sc(=S)n(C)c1C	none
C[C@@H]1CN([C@H](C)CO)C(=O)c2cc(NC(=O)Cc3ccccc3)ccc2O[C@@H]1CN(C)S(=O)(=O)c1ccc(Cl)cc1	miR-122 sensor 98.6[16.7 µM] (no result: CAL PDZ FP-1, PvdQ acylase, CAL PDZ FP-2)
Cc1cccc(OCc2nc(-c3nonc3N)no2)c1C	none
Cc1c(N2C(=O)c3ccc(Br)cc3C2=O)c(=O)n(-c2ccccc2)n1C	CAL PDZ FP-2 36
CCOCCCn1c(=S)[nH]c2cc(C(=O)NC3CCCC(C)C3C)ccc2c1=O (stereo not given)	CAL PDZ FP-2 62.3
CCCN(C)C[C@H]1Oc2cc(C#Cc3ccc(OC)cc3)ccc2S(=O)(=O)N([C@H](C)CO)C[C@H]1C	none (no result: CAL PDZ FP-1, PvdQ acylase, CAL PDZ FP-2)
C[C@@H]1CN([C@@H](C)CO)C(=O)c2cc(NC(=O)Cc3ccccc3)ccc2O[C@H]1CN(C)S(=O)(=O)c1ccc(Cl)cc1	none (no result: CAL PDZ FP-1, PvdQ acylase, CAL PDZ FP-2)
COc1cccc(C2CC(c3ccccc3Cl)Nc3nc(N)nn32)c1 (stereo not given)	none
CCCc1cc(=O)oc2c(CN3CCN(C)CC3)c(O)c(Cl)cc12	CAL PDZ FP-2 31
CCOC(=O)C1=C(C)NC(C)=C(C(=O)OCC)C1c1ccc(Br)o1	CAL PDZ FP-2 179
Cc1ccc(-c2nn3c(C)nnc3c3ccccc23)cc1S(=O)(=O)NCCN1CCOCC1	miR-122 sensor 198 (no result: CAL PDZ FP-2)
CCOc1ccc(NC(=O)CN2CCN(CC(=O)Nc3ccccc3OC)CC2)cc1	CAL PDZ FP-2 123 (no result: CAL PDZ FP-1)
COc1ccc(OC)c(/C=N/NC(=O)c2cnccn2)c1	none (no result: miR-122 sensor)
CCCNC(=O)c1ccccc1NS(=O)(=O)c1ccc2c(c1)OCCO2	CAL PDZ FP-2 69
CC(C)c1ccc(S(=O)(=O)N2CCN(C(=O)c3cccc(F)c3)CC2)cc1	CAL PDZ FP-2 46
O=S(=O)(c1ccccc1)c1nc(-c2ccccc2)oc1N1CCCCC1	none (no result: CAL PDZ FP-1)
Cc1ccc(CN2C(=NC(=O)CCC(=O)O)SC3CS(=O)(=O)CC32)cc1 (stereo not given)	none (no result: miR-122 sensor)
CNC(=O)c1cccc(NC(=O)CCCNC(=O)c2ccc(Cl)cc2)c1	CAL PDZ FP-2 66 (no result: miR-122 sensor)
Cn1c(-c2ccccc2)c(C(=O)CCl)c2ccccc21	none (no result: miR-122 sensor)
O=C(C1=C(O)C(=O)N(CCN2CCOCC2)C1c1ccc(Br)cc1)c1cc2ccccc2o1 (stereo not given)	none (no result: miR-122 sensor)
COc1ccc(Nc2nc3ccccc3n3cnnc23)cc1	CAL PDZ FP-2 60.2
COc1cc(NC(=O)Nc2ccccc2OC)c(OC)cc1NC(=O)CN1CCCCC1	none
Nc1nonc1-n1nnc(C(=O)N/N=C/c2ccc(O)cc2)c1COc1ccc(F)cc1	none
Cc1ccc(S(=O)(=O)NC(C(=O)Oc2ccc3ccc(=O)oc3c2)c2ccccc2)cc1 (stereo not given)	none (no result: CAL PDZ FP-2)
CCn1c(=N)n(CC(=O)c2ccc(Br)s2)c2ccccc21	none
CCCN(Cc1ccccc1)C(=S)Nc1ccc(C(C)=O)cc1	none
O=S(=O)(Nc1ccc(C(O)(C(F)(F)F)C(F)(F)F)cc1)c1cccc2ccccc12	miR-122 sensor 102 (no result: CAL PDZ FP-1, PvdQ acylase, CAL PDZ FP-2)
O=[N+]([O-])c1ccc(N2CCCC2)cc1NC1CC1	CAL PDZ FP-2 36
CCOCCCNC(=O)c1ccc2c(=O)n(Cc3ccc4c(c3)OCO4)c(=S)[nH]c2c1	CAL PDZ FP-2 36.8
CN(C)Cc1cc(C(C)(C)C)cc(N2CCOCC2)c1O	CAL PDZ FP-2 89
CCCN(CC(=O)Nc1ccccc1C)C(=O)COc1c(C)cccc1C	CAL PDZ FP-2 45
CN(Cc1cccs1)C(=O)c1cccc(S(=O)(=O)N2CCCCCC2)c1	none (no result: miR-122 sensor)
COC(=O)c1cn(-c2ccc(Cl)cc2)c(=O)c2ccccc12	none (no result: miR-122 sensor)
CC(=O)CSc1nc2c(c(=O)[nH]c(=O)n2C)n1Cc1ccccc1Cl	none
CCS(=O)(=O)N1CCN(S(=O)(=O)c2ccccc2[N+](=O)[O-])CC1	none
COc1cccc(C(=O)C2CCCN(C(=O)c3ccccn3)C2)c1 (stereo not given)	CAL PDZ FP-2 73
COc1ccc(S(=O)(=O)N/N=C\c2ccc3c(c2)OCO3)c(OC)c1	none
CC1CCCN(C(=O)c2ccc(COc3ccccc3Br)cc2)C1 (stereo not given)	CAL PDZ FP-2 40
CC(NCc1ccc2c(c1)OCO2)C(=O)NC1CCCCC1 (stereo not given)	none
Cc1ccc(S(=O)(=O)c2cccc(S(=O)(=O)N3CCOCC3)c2)cc1S(=O)(=O)N1CCOCC1	none
Cc1ccc(NS(=O)(=O)c2cccc(C(=O)NC3CCN(Cc4ccccc4)CC3)c2)cc1	CAL PDZ FP-2 89 (no result: miR-122 sensor)
COC(=O)c1ccc(OCC(O)CN2CCc3cc(OC)c(OC)cc3C2c2ccccc2)cc1 (stereo not given)	CAL PDZ FP-2 76
O=C(CN1C(=O)C2CC=CCC2C1=O)Nc1nc2ccccc2[nH]1 (stereo not given)	CAL PDZ FP-2 46.9 (no result: CAL PDZ FP-1)
COc1ccc(N=C(c2ccccc2)c2c(C)[nH]n(-c3ccccc3)c2=O)c(OC)c1	CAL PDZ FP-2 36.3
